A short description of this data set: Toxicity liver stage against HepG2, at 10uM. The format is cell-based. Details: test concentration 10 uM, cell line HepG2-A16-CD81EGFP. The conditions noted are these: human, HepG2-A16-CD81EGFP cells; read-out: INHIBITION
An outline of the steps:
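Uninfected HepG2-A16-CD81EGFP cells, 3 × 10^3 per well, 1536-well, plated on prespotted compound at 10 μM final, parasite-free screening media added to match infected plates; puromycin 10 μM positive, DMSO 0.5% negative; run in parallel with 48 h PbLuc assay at 37 °C, 5% CO2; viability by CellTiter-Glo luminescence, normalized to controls.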
With `O=C(NC[C@H]1OC[C@@H](NCc2ccc(F)cc2)[C@@H]1O)N1CCOCC1`, the cytotoxicity at 10 µM amounted to 1.17%.

For `COC(=O)[C@@H]1Cc2ncn(C)c2CN1S(=O)(=O)Cc1ccccc1`, the cytotoxicity at 10 µM is -0.861%.

With `Cn1nc(-c2ccccc2)cc1[C@H]1CN2CC[C@H]1C[C@@H]2CNS(C)(=O)=O`, the cytotoxicity at 10 µM was 1.82%.

Regarding `O=C(Nc1ccccc1)[C@H]1O[C@H](CCN2CCCCC2)CC[C@@H]1O`, the cytotoxicity at 10 µM is -1.36%.

Consider `CC1(C)CNC(=O)CN(C(=O)Cc2ccccc2)C1`, for which the cytotoxicity at 10 µM is -6.92%.

For the compound `O=C(Cc1cnc(-n2cccc2)s1)NCCCO`, the cytotoxicity at 10 µM is -3.14%.

As for `Cc1nc(C)c(CC(=O)NCc2ccc(F)cc2)s1`, the cytotoxicity at 10 µM worked out at 8.05%.

With `Cc1n[nH]c2nc(-c3cccc(Cl)c3)cc(C(=O)O)c12`, the cytotoxicity at 10 µM is -1.05%.

For `O=c1ccc(-n2ccnc2)nn1CCNS(=O)(=O)c1ccc(F)c(Cl)c1`, the cytotoxicity at 10 µM is -4.39%.

With `CNC(=O)c1nnn(-c2ccccc2F)c1-c1ccccn1`, the cytotoxicity at 10 µM was -4.21%.

For `CC(C)C(=O)N1CCC2(CC1)NC(=O)[C@H]1CN(C(=O)N(C)C)C[C@H]12`, the cytotoxicity at 10 µM amounted to 3.03%.

As for `O=c1ccc2c(n1Cc1cccnc1)CCC(NCc1cccnc1)C2` (stereo not given), the cytotoxicity at 10 µM is 19.2%.

In the case of `CN(C)C(=O)N1CC2(CCOCC2)c2cc(NS(=O)(=O)C3CC3)ccc21`, the cytotoxicity at 10 µM was -7.15%.

For the compound `COCCN1CCc2ncc(CN(C)C)n2CC1`, the cytotoxicity at 10 µM was -0.0807%.

For `CNC(=O)[C@@H]1COC[C@H]2CN(C(=O)c3ccc(OC)cc3)C[C@H]21`, the cytotoxicity at 10 µM was 9.48%.

`CS(=O)(=O)N1CCCC12CCCN(S(=O)(=O)c1cccc(F)c1)C2` (stereo not given): the cytotoxicity at 10 µM worked out at 0.88%.

With `CCc1cccc(NC(=O)N2CCn3cnc(COC)c3C2)c1`, the cytotoxicity at 10 µM is 5.35%.

Consider `CNC(=O)CN1CCOCC2(CCCN(Cc3ccoc3)C2)C1` (stereo not given), for which the cytotoxicity at 10 µM amounted to 6.65%.

Consider `O=C(NC1CCCC1)C1Cc2nc(-c3ccsc3)sc2N1CC1CC1` (stereo not given), for which the cytotoxicity at 10 µM was 16.6%.

As for `COc1ccccc1C1SCC(=O)Nc2c1c(=O)[nH]n2C1CCCCC1` (stereo not given), the cytotoxicity at 10 µM is -1.2%.

For `Cn1nc(CNC(=O)C2CCCC2)cc1C1CC1`, the cytotoxicity at 10 µM was -0.265%.

Take `Cc1cc(C(F)(F)F)nn1C(C)C(=O)Nc1ccncc1` (stereo not given): the cytotoxicity at 10 µM turned out to be 3.1%.

As for `CN1CCC(c2cccc(NCc3ccncc3)n2)CC1`, the cytotoxicity at 10 µM turned out to be 6.08%.

Regarding `Cc1cc(-c2cnc(N3CCOCC3)nc2-c2cccnc2C)on1`, the cytotoxicity at 10 µM was -21.4%.

For `CCN1CCCC(c2cc(Nc3cnccn3)nc(C)n2)C1` (stereo not given), the cytotoxicity at 10 µM was -12.9%.

With `Cc1ccc(CC(=O)N(C)CC2(O)CCCN(c3ccccn3)C2)s1` (stereo not given), the cytotoxicity at 10 µM was -14.1%.

For `COc1ccccc1CNC(=O)c1ccccc1-n1cnc(CN)c1`, the cytotoxicity at 10 µM is -10.6%.

Regarding `O=C1Nc2ccccc2CC12CCCN2Cc1cccnc1` (stereo not given), the cytotoxicity at 10 µM was determined as 7.27%.

With `CC(O)c1cn(Cc2ccccc2)nn1` (stereo not given), the cytotoxicity at 10 µM is 7.62%.

On to `CNC(=O)c1ccc(CN(C)C(=O)Nc2nnc(C(C)C)s2)cc1`, for which the cytotoxicity at 10 µM was -14%.

On to `CNC(=O)CNC(=O)Nc1ccc(F)c(Br)c1`, for which the cytotoxicity at 10 µM amounted to 7.92%.

On to `Cc1cccn2cc(CN3CCC(N4CCN(C)C4=O)CC3)nc12`, for which the cytotoxicity at 10 µM was 7.31%.

On to `Cc1cccc(NC(=O)CNC(=O)c2ccccc2F)c1`, for which the cytotoxicity at 10 µM is -1.24%.

With `O=C(NCC1CCS(=O)(=O)C1)c1ccco1` (stereo not given), the cytotoxicity at 10 µM is -7%.

With `O=C1NCCCC1NC(=O)C1(c2cccc(Cl)c2)CCC1` (stereo not given), the cytotoxicity at 10 µM was -2.09%.

Turning to `CN1CCN(CC(NCc2ccc(F)cc2)c2ccccc2)CC1` (stereo not given), the cytotoxicity at 10 µM was -15.7%.

Consider `Cc1nc(CN2CCN(C(=O)Cc3cccc(Cl)c3)CC2)no1`, for which the cytotoxicity at 10 µM was -4.76%.

Turning to `CCCc1cc(NC2CCc3nc(C)nn3C2)n2ncnc2n1` (stereo not given), the cytotoxicity at 10 µM is -10.4%.

With `O=C(COc1ccc(-c2ccccc2)nc1)NCC1CC1`, the cytotoxicity at 10 µM was 6.8%.

Turning to `CCc1cnc(CN(C)C2CCN(CCCS(=O)(=O)NC)C2)o1` (stereo not given), the cytotoxicity at 10 µM stood at 7.82%.

On to `O=C(c1csc(-c2ncccn2)n1)N1CCN2CCCCC2C1` (stereo not given), for which the cytotoxicity at 10 µM stood at 4.55%.

Take `COc1ccc2cccc(CC(=O)NCc3n[nH]c(=O)[nH]3)c2c1`: the cytotoxicity at 10 µM was -3.22%.

For `O=C(c1nc(=O)[nH][nH]1)N1CCCCCC1`, the cytotoxicity at 10 µM worked out at 14.1%.

For `Cc1ccc(Cl)cc1S(=O)(=O)NCc1cnc(N(C)C)n1C`, the cytotoxicity at 10 µM was 5.17%.

With `Cc1noc(C(C)NC(=O)[C@@H](C)NC(=O)OC(C)(C)C)n1` (stereo not given in full), the cytotoxicity at 10 µM was determined as 5.81%.

`CCc1nc(CN2CCN(C(=O)c3csc(C(C)C)n3)CC2)no1`: the cytotoxicity at 10 µM was 11.3%.

`CSc1ccc(OC(C)C(=O)Nc2c(C)n[nH]c2C)cc1` (stereo not given): the cytotoxicity at 10 µM turned out to be 6.8%.

For `Cc1cc(C2CCCN(C(=O)c3c(C)noc3C)C2)n[nH]1` (stereo not given), the cytotoxicity at 10 µM was -6.63%.

As to `CNC(=O)[C@@H]1C[C@H]2CN(Cc3ccc(C)o3)C[C@H]2N1C(C)=O`, the cytotoxicity at 10 µM was -103%.

With `CCCc1nccn1-c1cccc(CN2CCCC2)c1`, the cytotoxicity at 10 µM was -4.87%.

With `CCc1nc(N2CCCC(CO)(CCOC)C2)ncc1C` (stereo not given), the cytotoxicity at 10 µM turned out to be 4.93%.

Turning to `O=C(CCc1cc(Cl)no1)N1CCN(CCn2cncn2)CC1`, the cytotoxicity at 10 µM is -1.84%.

As to `CCN1CCN(C[C@@H]2CN(c3ncccc3F)C[C@@H]2CO)CC1`, the cytotoxicity at 10 µM was -6.45%.

Consider `Cc1nc2c(c(=O)[nH]1)CN(C(=O)CC[C@@H]1CCCN3CCCC[C@H]13)C2`, for which the cytotoxicity at 10 µM is 17%.

With `CCC[C@H]1CN(S(=O)(=O)c2ccccc2)C[C@@H]1N`, the cytotoxicity at 10 µM amounted to 1.35%.

Take `N#Cc1ccc(N2CCC(c3nccn3Cc3cscn3)CC2)nc1`: the cytotoxicity at 10 µM is -7.01%.

Regarding `CCN1CCC(CNC(=O)C(c2ccc(F)cc2)N(C)C)(N(C)C)CC1` (stereo not given), the cytotoxicity at 10 µM is -0.288%.

As to `Cc1cc(C)nc(CN(C)C(=O)c2cccc(CCC(C)(C)O)c2)c1`, the cytotoxicity at 10 µM is -3.25%.

Regarding `CCNC(=O)[C@@H]1C[C@H](N)CN1C(=O)Cc1cc(C)ccc1C`, the cytotoxicity at 10 µM is 2.43%.

As for `Fc1ccc(Cn2ncc3c2CN(c2ncccn2)C3)cc1`, the cytotoxicity at 10 µM was determined as 1.5%.

`CCC1C=CCN1C(=O)c1cc(COc2ccccc2OC)[nH]n1` (stereo not given): the cytotoxicity at 10 µM was found to be 2.93%.

For the compound `CCC(=O)N1CCN(C(=O)Nc2cccc(C#N)c2)[C@H]2CS(=O)(=O)C[C@H]21`, the cytotoxicity at 10 µM is -46%.

Turning to `Cc1oc(-c2ccoc2)nc1CN1CCCCC1CCc1ccccc1` (stereo not given), the cytotoxicity at 10 µM is -1.48%.

Regarding `CCc1c(C)sc(NC(=O)CN2CCOCC2)c1C(=O)OC`, the cytotoxicity at 10 µM amounted to 19.3%.

For the compound `CC1CCN(S(=O)(=O)c2ccc(C(=O)N3CCSCC3)cc2)CC1`, the cytotoxicity at 10 µM came to 9.54%.

In the case of `COc1ccc(C)cc1CC(=O)NS(=O)(=O)c1ccc(C(N)=O)cc1`, the cytotoxicity at 10 µM was 8%.

Take `CN(Cc1ccc(F)cc1)C(=O)Nc1cccnc1N1CCCC1`: the cytotoxicity at 10 µM is -4.26%.

Regarding `COCc1nc(C(=O)NS(=O)(=O)c2ccc(F)cc2F)cs1`, the cytotoxicity at 10 µM was -8.51%.

Regarding `CC(C)CNC(=O)c1cccc(CN2CCc3c(ncn3C)C2)c1`, the cytotoxicity at 10 µM was -6.98%.

Turning to `Cc1cc2n(n1)CC(CNCc1ccc(N3CCOCC3)nc1)CN2` (stereo not given), the cytotoxicity at 10 µM was -15.3%.

For the compound `Cc1ccc(NC2CCN(C(=O)c3ccc(C#N)cc3)CC2)nn1`, the cytotoxicity at 10 µM was -4.28%.

Regarding `Cc1cc(NS(=O)(=O)c2ccc(C(=O)O)cc2F)ccc1F`, the cytotoxicity at 10 µM is -1.96%.

Turning to `COc1cc(C)ccc1OCC(=O)NS(=O)(=O)c1ccc(Br)s1`, the cytotoxicity at 10 µM was -7.72%.

For the compound `CC(=O)N(Cc1ncc(C)o1)C1CCN(Cc2sc(C)nc2C)C1` (stereo not given), the cytotoxicity at 10 µM was -19.8%.

With `CCc1nc(C2CCCN(C(=O)CC3CCOCC3)C2)no1` (stereo not given), the cytotoxicity at 10 µM is -15.3%.

For `CCc1nc(CN2CCCN(CC(=O)Nc3cccnc3)CC2)no1`, the cytotoxicity at 10 µM is -17.4%.

For `CC(=O)NCc1ccc(C(=O)N2CCCC2c2cnn(C)c2)o1` (stereo not given), the cytotoxicity at 10 µM is -8.67%.

Take `CC1CCN(CC(=O)NC2CCN(C(C)c3ccccc3)CC2)CC1` (stereo not given): the cytotoxicity at 10 µM was -6.36%.

With `Cc1cc(C[C@@H]2CCC[C@H]2NCc2cc(F)ccc2F)on1`, the cytotoxicity at 10 µM is -5.72%.

Consider `O=C(c1ccccn1)N1CCC2(CC1)COC(COCC1CCCC1)C2` (stereo not given), for which the cytotoxicity at 10 µM was -1.18%.

In the case of `Cn1cc(C(=O)NCc2cn3c(n2)CN(CC2CCCC2)CC3)cn1`, the cytotoxicity at 10 µM worked out at 7.17%.

For the compound `CN(Cc1cccnc1)[C@@H]1CN(C(=O)c2ccoc2)[C@@H]2CCCO[C@H]12`, the cytotoxicity at 10 µM was -1.81%.

In the case of `CCOCC1CN(Cc2cccnc2OC)Cc2cnn(C)c21` (stereo not given), the cytotoxicity at 10 µM is -1.6%.

For the compound `O=C1CC(c2ccccc2)C2(CCN(Cc3nccs3)CC2)N1` (stereo not given), the cytotoxicity at 10 µM worked out at 4.67%.

Turning to `Cc1ccc(CN2CCC[C@@H]3CN(C(=O)c4ccco4)C[C@@H]32)s1`, the cytotoxicity at 10 µM is -1.05%.

`Cc1cc(C(=O)N2CC[C@@H](N(C)C)[C@@H]2Cc2ccccc2)no1`: the cytotoxicity at 10 µM was -0.567%.

With `Cc1ccc(CN2CCC3(CC2)CN(c2cnn(C)c2)C(=O)CO3)o1`, the cytotoxicity at 10 µM is 2.96%.

For `COc1ccc(CN2C[C@@H]3CN(Cc4ccncc4)C[C@@H]3C2=O)cc1`, the cytotoxicity at 10 µM was -3.86%.

Consider `CN(C)c1ncc(-c2cc(C(=O)NCCC#N)n(CC3CC3)c2)cn1`, for which the cytotoxicity at 10 µM was determined as 1.29%.

As to `CN1C(=O)CCCC12CCCN(Cc1cccs1)C2` (stereo not given), the cytotoxicity at 10 µM was -0.302%.

For `Cc1ccsc1CNC1CCCc2c1cnn2C` (stereo not given), the cytotoxicity at 10 µM came to 2.27%.

Take `COCCN1CC[C@]2(CN(Cc3ccccn3)C[C@H]2C)C1=O`: the cytotoxicity at 10 µM was determined as 8.86%.

Consider `O=C(c1n[nH]c2c1CN(C1CCOCC1)CC2)N1CCCC1`, for which the cytotoxicity at 10 µM was -2.39%.

For `O=C([C@H]1COC[C@H]2CN(C3CCOCC3)C[C@H]21)N1CCCO1`, the cytotoxicity at 10 µM was -4.68%.

`CN(C)[C@@H]1CN(Cc2ccco2)C[C@@H]2CCCO[C@@H]21`: the cytotoxicity at 10 µM was 2.75%.

These data come from ChEMBL document CHEMBL4513216, “Probing the Open Global Health Chemical Diversity Library for Multistage-Active Starting Points for Next-Generation Antimalarials” (ACS Infect Dis, 2020).
